Screening results: PubChem, several laboratories
This is a sample that favours compounds with a hit; in the whole collection about 6.7% have one here.
CSC inhib: cancer stem cell inhibition; inhibition, % at 7.5 µM; 300,000 tested, 1.1% active; cancer stem cell-like cells viability, luminescence; in the data active = inhibition above about 75%; inconclusive = no clear call, values can overlap the other calls; tested in HMLE shEcad cells
T cruzi repl: T. cruzi replication inhibition; T. cruzi beta-gal in NIH3T3, luminescence, 90 h; inhibition, % (test concentration not listed); 300,000 tested, 1.4% active;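 active = mean inhibition across valid replicates above about 55%, limit read from the data; inconclusive = mean below that limit but half or more replicates reach it; inactive = mean below it, under half of replicates reach it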;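 note: signal also drops with host cell toxicity which is not excluded here; 0% = plate median of DMSO wells and 100% = zero luminescence signal; higher percent means less beta-gal luminescence so fewer parasites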
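System: NIH/3T3 fibroblasts plus reporter T. cruzi. Medium: DMEM plus 2% FBS. Probe or stimulus: 5000 reporter trypomastigotes per well. Compound: single 50 nL compound addition per well in DMSO. Incubation: co-culture of at least 90 h after 3 h attachment. Detection: GalScreen β-gal luminescence, detergent lysis, 60 min. Evaluation: parasite load inhibition, %.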
CHOP inhibitor: blocks CHOP induction under ER stress; inhibition, % at 10 µM; 220,000 tested, 3.8% active; CHO-K1 CHOP-promoter luciferase, tunicamycin-induced, 15-18 h; AID 2732;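 active = compounds that reduced the stress-induced luciferase reporter signal by more than about 70% of percent inhibition, limit read from the data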;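 note: 0% = tunicamycin plus vehicle and 100% = wells without tunicamycin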
Beta cell apopt: beta cell apoptosis inhibition. protection from apoptosis, % (test concentration not listed). 300,000 tested, 0.8% active. AID 435005. INS-1E cytokine-induced death, ATP luminescence, 48 h; percent of positive-control rescue, neutral wells zero;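 active = Every replicate reaches about 75%, or at least half do and their mean reaches it too, limit read from the data; inconclusive = At least half of replicates reach the limit but their mean does not; inactive = Under half of replicates reach the limit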;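 note: 0% = cytokine-treated negative control wells and 100% = positive control rescue; higher means more ATP so stronger rescue from cytokine killing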
NR3A LBD binder: NR3A (human) ligand-binding domain modulation; AID 1259313; Tm shift relative to glycine control, % at 25 µM; NR3A LBD differential scanning fluorimetry, Tm shift; 0% = protein alone, 100% = glycine-bound protein; 340,000 tested, 2.5% active;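 active = melting temperature shift of at least 10% of the positive control shift, at one fixed dose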
PREPL inhibitor: human PREPL enzyme inhibition; 320,000 tested, 0.68% active; recombinant PREPL, fluorescence polarization activity-based probe; AID 2751; Q4J6C6; inhibition, % at 5.96 µM; in the data active = inhibition above about 43%;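 note: 0% = enzyme with DMSO and 100% = wells lacking enzyme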
Target sequence (Q4J6C6 whole entry, looked up): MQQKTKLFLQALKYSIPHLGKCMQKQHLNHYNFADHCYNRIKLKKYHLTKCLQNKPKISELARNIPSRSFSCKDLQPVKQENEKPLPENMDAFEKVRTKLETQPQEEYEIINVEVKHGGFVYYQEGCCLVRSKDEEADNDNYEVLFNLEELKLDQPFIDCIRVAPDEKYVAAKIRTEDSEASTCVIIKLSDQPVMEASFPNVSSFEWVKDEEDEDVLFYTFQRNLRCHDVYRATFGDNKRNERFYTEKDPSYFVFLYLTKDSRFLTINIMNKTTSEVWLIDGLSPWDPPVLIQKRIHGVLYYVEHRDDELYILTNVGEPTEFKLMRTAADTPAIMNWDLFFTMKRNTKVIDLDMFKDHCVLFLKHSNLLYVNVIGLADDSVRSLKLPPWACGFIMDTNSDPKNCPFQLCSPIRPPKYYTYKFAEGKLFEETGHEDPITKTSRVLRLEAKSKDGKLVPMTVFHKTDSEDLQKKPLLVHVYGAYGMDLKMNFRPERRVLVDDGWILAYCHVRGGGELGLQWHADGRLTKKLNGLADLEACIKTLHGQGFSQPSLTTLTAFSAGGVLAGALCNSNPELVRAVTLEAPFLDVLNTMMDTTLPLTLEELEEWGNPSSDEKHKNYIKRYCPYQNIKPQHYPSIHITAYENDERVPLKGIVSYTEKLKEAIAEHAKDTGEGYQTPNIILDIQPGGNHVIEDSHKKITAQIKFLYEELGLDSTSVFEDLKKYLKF
The depositor's hits bear a star; u = inconclusive; x = not tested or not shown.

SMILES	CSC inhib	T cruzi repl	CHOP inhibitor	Beta cell apopt	NR3A LBD binder	PREPL inhibitor
CCOc1ccc2c(=O)c(Oc3ccccc3)c(C)oc2c1	12	8	76*	-2	-11	8
CCOC(=O)N1CCN(C(=O)CC(C(=O)N2CCc3ccccc32)n2ccnc2)CC1 (centres undefined)	x	63*	-21	x	0	7
COc1ccc(N2CCN(c3ncnc4scc(-c5ccc(F)cc5)c34)CC2)cc1	59	23	x	14	3	35
Cn1cccc1/C=N/NC(=O)c1cccs1	-1	-10	x	-3	-1	-3
COc1ccc(-c2cccc(-c3cc(=O)oc4ccc(C(C)(C)C)cc34)c2)cc1	x	x	x	x	-4	x
CN(C(=O)Cn1cc(C(F)(F)F)cc(Cl)c1=O)C1CCS(=O)(=O)C1 (centres undefined)	-10	-3	x	0	0	5
CC1=CC(=C(C#N)C#N)C=C(C)N1CCN1CCN(C(=O)Nc2ccc(Cl)c(Cl)c2)CC1	-13	1	-26	-3	18*	5
C/C(=N/NS(=O)(=O)c1ccc(C)cc1)c1cccc(NC(=O)c2cccc(Cl)c2)c1	x	-4	40	5	14*	-2
COc1cccc(S(=O)(=O)NCc2ccc(C(=O)Nc3ccc(Cl)c(Cl)c3)cc2)c1	4	37	9	23	25*	-1
C=CCn1c(=O)c2ccc(C(=O)NCc3ccccc3)cc2n(Cc2ccc(C)cc2)c1=O	-5	-13	79*	11	0	-3
O=C(COC(=O)CCc1c[nH]c2ccccc12)Nc1ccccc1	x	x	x	x	1	x
CC(OC(=O)c1ccccc1NCCO)C(=O)NC1CCCCC1C (centres undefined)	x	1	x	0	-1	4
COc1cc2c(cc1NC(=O)CSc1nc3cc(Cl)ccc3s1)oc1ccccc12	12	8	28	31	32*	10
O=C(NCCc1ccccc1Cl)C1CC(=O)N(C2CCCCC2)C1 (centres undefined)	-10	-1	x	-1	-2	-7
Cc1cc(C=NCCCO)c(C)n1-c1cc(Cl)ccc1Cl	x	-9	34	x	-2	x
CC(=O)OC1(C(C)=O)CCC2C3CC(Cl)C4=CC(=O)CCC4(C)C3CCC21C (centres undefined)	x	x	x	x	-3	x
CCc1ccccc1NC(=O)CNC(=O)CSC(=S)N1CCCC1	x	x	x	-8	0	12
Cc1ccc(S(=O)(=O)N2CCOCC2)cc1NC(=O)COC(=O)c1cnc(Cl)c(Cl)c1	x	x	x	x	0	x
CCOc1ccc(OCCC(=O)N(CCOC)c2c(N)n(Cc3ccccc3)c(=O)[nH]c2=O)cc1	x	x	x	x	-1	x
CCCCCCOc1ccc(NC(=O)CC2C(=O)N(CC)C(=S)N2Cc2ccco2)cc1 (centres undefined)	11	u	91*	12	16*	10
O=C(Nc1nc(-c2ccccn2)cs1)c1cc2ccccc2o1	47	77*	-20	2	1	1
Cc1ccc(S(=O)(=O)N2CCC(NC(=O)OC(C)C)CC2)cc1	-12	-14	21	-6	0	-4
COc1cccc(-n2c(CN3CCN(c4ccc(C)cc4)C(C)C3)nc3ccc([N+](=O)[O-])cc3c2=O)c1 (centres undefined)	-8	39	11	3	-2	20
Nc1c(C(=O)c2ccccc2)sc(Nc2ccccc2)c1S(=O)(=O)c1ccccc1	-2	55*	14	13	1	2
CCC(=O)N1CCN(c2ccc(NC(=O)c3ccc([N+](=O)[O-])o3)cc2)CC1	x	72*	22	x	-1	x
SMILES	CSC inhib	T cruzi repl	CHOP inhibitor	Beta cell apopt	NR3A LBD binder	PREPL inhibitor
CC1CCCN(C(=O)COc2ccc(Nc3ccccc3)cc2)C1 (centres undefined)	9	8	-14	-2	-1	24
Cc1cc(OCC(=O)Nc2ccc(S(=O)(=O)N3CCN(C)CC3)cc2)ccc1Cl	-3	1	54	-3	-1	6
Cc1sc2nc(SCC(=O)NCc3ccco3)n(C)c(=O)c2c1C	6	1	37	-2	0	4
Oc1ccc(C=NNc2ccccn2)c(O)c1	x	x	x	x	4	x
CCOC(=O)c1sc(NC(=S)NC(=O)c2ccccc2)c(C(=O)OCC)c1C	-6	-9	77*	19	-2	5
COc1cc(/C=C/c2ccc3cccc(OC)c3n2)c(O)c([N+](=O)[O-])c1	2	-17	94*	28	-4	-1
O=C1C2C3C=CC(C4CC34)C2C(=O)N1/N=C/c1cccs1 (centres undefined)	7	3	2	-5	2	-2
CCc1ccc(N2CC(C(=O)N/N=C/c3cccc([N+](=O)[O-])c3)CC2=O)cc1 (centres undefined)	0	4	83*	-7	-6	18
O=C(NC1CC2CCCC(C1)N2Cc1ccc(F)cc1)c1ccc(F)cc1 (centres undefined)	-7	1	x	x	-6	-4
COCCn1c(SCC(=O)Nc2ccc(F)cc2)nc2c(oc3ccccc32)c1=O	0	10	84*	1	1	-9
CC(N)(Cc1ccc(O)c(O)c1)C(=O)O (centres undefined)	x	x	-9	x	x	x
Cc1c(C(=O)N/N=C/c2ccncc2)nnn1-c1nonc1N	x	x	x	x	-1	x
O=[N+]([O-])c1cccnc1N1CCC(c2cc(-c3ccc(Cl)cc3)n[nH]2)CC1	101*	46	100*	3	7	10
O=[N+]([O-])c1ccc(-c2nc(NCc3ccccc3)c3ccccc3n2)cc1	21	5	90*	13	50*	6
CC(C)c1ccc(NC(=O)c2ccc(NC3=NC4CS(=O)(=O)CC4S3)cc2)cc1 (centres undefined)	x	-4	x	4	16*	3
Cc1ccc(OCc2cc(C(=O)NC3CCc4ccccc43)no2)cn1 (centres undefined)	-9	-23	x	16	1	x
Cc1ccc(-c2csc3ncnc(SCC(=O)Nc4nnc(C)s4)c23)cc1	18	-5	74*	-5	-6	-12
O=C(N/N=C/c1ccccc1F)NC12CC3CC(CC(C3)C1)C2	7	57*	x	12	-2	18
Cc1sc2ncnc(N3CCN(CCOc4ccc(Cl)cc4)CC3)c2c1C	83*	59*	92*	103*	-10	-98
Cc1cc(N)n(-c2ccccn2)n1	0	-6	-18	-1	12*	0
CSCCC(NC(=O)COc1ccccc1)C(=O)N(C)Cc1cccc(F)c1 (centres undefined)	x	x	x	-4	1	4
CCOC(=O)c1ccc(CNCc2ccc(Br)cc2)cc1	9	10	51	-4	-5	20
OCCN1CCN(c2nc(-c3ccccc3O)nc3ccccc23)CC1	20	22	x	11	19*	-16
CCN1CCN(c2ccc(S(=O)(=O)N3CCCCC3)cc2NC(=O)/C=C/c2ccc([N+](=O)[O-])cc2)CC1	-2	50	x	4	-4	31
COc1cc(-c2cc(-c3ccccc3)nc(SCC(=O)Nc3nccs3)c2C#N)cc(OC)c1OC	-2	55*	x	13	-1	-2
FC(F)Oc1ccc(NC(=S)Nc2ccc3cn[nH]c3c2)cc1	-4	-1	10	-5	17*	17
COCCNC(=O)CCc1nnc(C2(c3ccc(Cl)cc3)CCC2)o1	-5	-9	58	-1	0	0
